Shown are actives, neighbours in structure and some others; about 2.5% of the full set was active somewhere.
TRPC4 PAM: TRPC4 (mouse) allosteric potentiation; 310,000 compounds, 0.42% hits; AID 2227; HEK293 TRPC4beta/mu-opioid, DAMGO EC20, Fluo-4 Ca2+ flux; hits give high values; B-score at 10 µM;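 active = B-score of calcium response area above 5 SD of library B-scores, with initial fluorescence ratio within 5 SD of library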;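 note: B-score of integrated fluorescence ratio over time as area under calcium response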
TRPC4 act: opens the mouse TRPC4 cation channel; HEK293 TRPC4beta/mu-opioid, Fluo4 calcium fluorescence; hits give high values; B-score at 10 µM; 310,000 compounds, 0.49% hits; AID 2237;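 active = B-score above 5 SD of library B-scores, and initial fluorescence ratio not above library mean plus 5 SD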;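 note: positive B-score marks a calcium rise read as TRPC4 activation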
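System: HEK293 cells stably co-expressing mouse TRPC4beta and mu-opioid receptor; Schedule: Fluo4 dye loading 45 min at room temperature, 110 s recording; Detection: Fluo4 fluorescence, kinetic; Evaluation: B-scored integrated calcium fluorescence ratio; Controls: buffer (low) and maximal DAMGO (high).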
TRPC6 activator: mouse TRPC6 channel activation; AID 2550; Q61143; 310,000 compounds, 0.13% hits; B-score at 10 µM; HEK293-TRPC6 membrane potential dye fluorescence; hits give high values;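 active = B-score of the integrated fluorescence ratio above library mean plus 3 SD, and starting fluorescence ratio within library mean plus 5 SD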;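 note: higher score means more depolarization so channel activation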
Platelet DG rel: modulates dense granule release in human platelets | human platelet-rich plasma, SFLLRN dense granule ATP release, luminescence | inhibition, %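 (compounds screened at 7.5 µM in platelet-rich plasma)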 | 300,000 compounds, 0.22% hits | AID 1663;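 active = mean replicate score, as percent of positive control, at or above 50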
TRPC4 inh: inhibitors of mouse TRPC4 channel; Q9QUQ5; HEK293 TRPC4beta/mu-opioid, DAMGO-evoked Fluo4 calcium flux; hits give low values; B-score at 10 µM; 300,000 compounds, 0.39% hits; AID 2247;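 active = B-score over 3 SD under the library average, no early fluorescence shift, positive overall ratio signal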
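Assay system: Stable TRPC4beta/mu-opioid receptor HEK293 cells | Reagent: DAMGO in two steps, submaximal then maximal | Compound dosing: Single concentration per test compound | Signal: Fluo4 Ca2+ flux fluorescence | Evaluation: Per-well B score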
TRPC6 inh: mouse TRPC6 channel inhibition; AID 2553; HEK293-TRPC6, membrane potential dye, ACh-evoked depolarization; hits give low values; B-score at 10 µM; 310,000 compounds, 1.1% hits; Q61143;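 active = B-score under library mean minus 3 SD, initial fluorescence not abnormally high, positive integrated signal ratio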;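 note: B-score derived from integrated fluorescence ratio over the kinetic read; more negative B-score means stronger inhibition of depolarization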
Numbers without * were called inactive; i = inactive; . = no result shown.

SMILES	TRPC4 PAM	TRPC4 act	TRPC6 activator	Platelet DG rel	TRPC4 inh	TRPC6 inh
CCCSc1ccc2nc(-c3ccccc3)cn2c1	i	i	i	75*	i	i
CSc1nc(C)c(Cc2c(F)cccc2Cl)c(=O)[nH]1	i	i	i	-25	i	i
O=[N+]([O-])c1ccccc1S(=O)(=O)N1CCN(Cc2cc3c(cc2O)OCO3)CC1	i	i	i	5	i	i
CCN1CCN(c2ccc(S(=O)(=O)N3CCCCC3)cc2NC(=O)COc2ccc(F)cc2Cl)CC1	12*	i	i	-4	i	i
CCOCCCn1c(=N)c(C(=O)NCc2ccc3c(c2)OCO3)cc2c(=O)n3ccccc3nc21	i	i	i	3	i	-5.9*
O=C(NCc1ccco1)C1CCCN(S(=O)(=O)c2ccc(Br)cc2)C1 (configuration not stated)	i	i	i	-1	i	i
Cc1nc2scc(-c3ccccc3)c2c(=O)n1N	i	i	i	0	i	i
CCOC(=O)C1(CCc2ccccc2)CCN(Cc2ccccn2)CC1	i	i	i	-5	-8*	i
Cc1nn(-c2ccccc2)c2nc(-c3ccccc3)cc(C(=O)N3CCOCC3)c12	14*	i	i	0	i	i
COc1ccc(C(=O)NC(=S)NNC(=O)c2ccc(NC(C)=O)cc2)cc1Br	i	i	i	-2	i	i
Cc1c(C)n(C)c2ccc(C(=O)N3CCN(c4ccccn4)CC3)cc12	i	i	i	-1	i	i
O=C(O)c1ccc(N/N=C/c2ccc(C(F)(F)F)cc2)cc1	i	i	i	2	-5*	i
O=C(COC(=O)C1CC1)Nc1nc(-c2ccc(F)c(F)c2)cs1	i	i	i	1	-6*	i
Cc1ccc(C(=O)NC(C)C2CC3CCC2C3)cc1 (configuration not stated)	i	i	i	10	i	i
O=C(CCNC(=O)c1ccccc1Cl)Nc1ccc2c(c1)OCO2	i	i	i	-3	i	i
Oc1ccc(CN2CCCCC2)nc1-c1ccccc1	i	i	i	8	-6*	i
Cc1ccc(-n2c3c(cc(C(=O)NCc4ccco4)c2=O)C(=O)CC(C)(C)C3)cc1	i	i	i	1	i	i
CN(C)c1ccc(C(=S)N2CCN(c3ccc([N+](=O)[O-])cc3)CC2)cc1	19*	i	i	10	i	i
Cc1occc1C(=O)N/N=C/c1ccc(OCc2ccccc2)cc1	i	i	i	6	i	i
COc1ccc(/C=C\c2cc(OC)c(OC)cc2CC[N+](C)(C)C)cc1OC	i	i	i	2	i	-7.7*
CCCCc1cc(=O)oc2cc(OCC(=O)N3CCc4ccccc43)ccc12	i	i	i	0	i	i
COc1cccc(CN(C(=O)c2ccccc2Cl)C2CCS(=O)(=O)C2)c1 (configuration not stated)	i	i	i	-1	i	i
COC(=O)c1ccc(N2CCN(C)CC2)c(NC(=O)COc2ccccc2)c1	i	120*	i	-13	i	i
Cc1ccccc1N(C(=O)c1snc(C(N)=O)c1N)C(C)C(=O)NC1CCCCC1 (configuration not stated)	i	i	i	2	-6*	i
COc1ccc2oc(C(=O)c3ccccc3)c(NC(=O)CN3CCN(C)CC3)c2c1	19*	51*	i	.	i	-8.1*
CCOc1cccc(C(=O)N(Cc2cccc(F)c2)C2CCS(=O)(=O)C2)c1 (configuration not stated)	i	i	i	2	i	i
Cc1[nH]c2ccc(Br)cc2c(=O)c1CN1CCOCC1	12*	i	i	-4	i	i
CCOC(=O)CSc1nc2ccccc2c(=O)n1CC1CCCC1	i	i	i	-28	-9*	i
NC1=NC2=C(CCCC2)C2(CCCCC2)S1	i	i	i	-1	-6*	i

Screens: PubChem BioAssay, several laboratories
